Series [1] relates to PC-3. Nature of the series: Induction of apoptosis in human PC-3 cells assessed as reduction in fraction of healthy cells at 1 to 10 uM incubated for 72 hrs by YO-PRO and propidium iodide staining based high content imaging fluorescence microscopic analysis. In kind it is functional, cell-based. To be noted: dose 1-10 µM. The method in brief:
(§1)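 DU145 or PC-3 cells seeded at 2 × 10^3 per well and given CBD at 1, 5 or 10 μM with serum for 72 h; staurosporine as positive control. Stained 30 min with Hoechst 33342 (1:5000), YO-PRO-1 (1:1000) and PI (1:1000). High-content imaging with a 63× water objective. Hoechst gave confluency, nucleus area and circularity; YO-PRO/PI gave healthy, early and late apoptotic fractions.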

Series [2] has as its system PC-3. Nature of the series: Antiproliferative activity against human PC-3 cells assessed as reduction in cell viability incubated for 72 hrs in presence of 10% FBS by MTT assay. In kind it is functional, cell-based. To be noted: PC-3, 72 h. The procedure, abridged: (§2)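 Cells left to adhere 24 h, then exposed to CBD (0–100 μM) for 72 h in medium with 10% FBS. MTT incubation 3 h at 37 °C, DMSO solubilisation, A570. Viability relative to vehicle; IC50 from nonlinear regression; at least three independent experiments.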
For orientation: Formazan colour is commonly taken as a measure of viable cells.

Series [3] concerns DU-145. Nature of the series: Induction of apoptosis in human DU-145 cells at IC50 concentration incubated for 48 hrs by YO-PRO and PI staining based flow cytometry analysis. In kind it is functional, cell-based. The procedure, abridged: (§3)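 After 48 h CBD, DU145 (4 × 10^4 per well) or PC-3 (3 × 10^4 per well) supernatant and trypsinised cells pooled. Stained in ice-cold PBS with YO-PRO (1:1000) and propidium iodide (1:1000). Flow cytometry gated live, early apoptotic and late apoptotic cells and DNA fragmentation.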
Background: A flow cytometer gives signals particle by particle.

For series [4], the system named is PWR-1E. Nature of the series: Induction of cell death in human PWR-1E cells assessed as reduction in nucleus area at 1 to 10 uM incubated for 72 hrs by Hoechst 33342 staining based high-content fluorescence microscopy. In kind it is toxicity. To be noted: dose 1-10 µM.
Series [5] has as its system DU-145. Nature of the series: Induction of cell cycle arrest in human DU-145 cells assessed as arrest in G2/M phase by measuring reduction in CDK7 protein expression at IC50 concentration incubated for 48 hrs by Western blotting analysis. In kind it is functional, cell-based. The method in brief:
(§4)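 DU145 or PC-3 cells seeded at 5 × 10^4 per well and given CBD for 48 h. Lysed in ice-cold RIPA with protease/phosphatase inhibitor; 40 μg protein per lane, SDS-PAGE, PVDF transfer, milk block. Primary antibodies overnight at 4 °C, then HRP secondary 1 h at room temperature, chemiluminescence. Densitometry normalised to loading control, then to vehicle; at least three experiments.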

Series [6] concerns PWR-1E. Nature of the series: Cytotoxicity against human PWR-1E cells assessed as reduction in cell confluency at 1 to 10 uM incubated for 72 hrs by Hoechst 33342 staining based high-content fluorescence microscopy. In kind it is toxicity. To be noted: dose 1-10 µM. The procedure, abridged: (§5)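 PWR-1E cells seeded at 2 × 10^3 per well and given CBD at 1, 2 or 10 μM without serum for 72 h. Stained with Hoechst 33342, YO-PRO-1 and PI, then imaged by high-content microscopy. Scored for confluency and for healthy, early and late apoptotic fractions; at least three independent experiments.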

The test system of series [7] is DU-145. Nature of the series: Antiproliferative activity against human DU-145 cells assessed as reduction in cell viability incubated for 72 hrs in presence of 10% FBS by MTT assay. In kind it is functional, cell-based. The following applies: DU-145, 72 h. The procedure, abridged: as §2
Series [8] deals with LNCaP. Nature of the series: Antiproliferative activity against human LNCaP cells assessed as reduction in cell viability incubated for 72 hrs in serum deprivation condition by MTT assay. In kind it is functional, cell-based. The procedure, abridged: (§6)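 Cells seeded at 1 × 10^3 (DU145, PC-3), 6 × 10^3 (LNCaP), 2 × 10^3 (PWR-1E) or 4.5 × 10^3 (RWPE-1) per well and left to adhere 24 h. CBD (0–100 μM) then given for 72 h in serum-free medium. MTT added for 3 h at 37 °C, formazan dissolved in DMSO, absorbance read at 570 nm. Viability is % of vehicle; IC50 by nonlinear regression; at least three independent experiments.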

The subject of series [9] is PC-3. Nature of the series: Anti-invasive activity against human PC-3 cells assessed as reduction in MMP-9 protein secretion incubated for 48 hrs by ELISA analysis. In kind it is functional, cell-based.
Series [10] has as its system PC-3. Nature of the series: Induction of cell cycle arrest in human PC-3 cells assessed as arrest in G1/S phase by measuring reduction in CDK2 protein expression at IC50 concentration incubated for 48 hrs by Western blotting analysis. In kind it is functional, cell-based. The method in brief: as §4
(In general: Immunoblotting shows a protein as a band on a membrane.)

Series [11] relates to PWR-1E. Nature of the series: Induction of apoptosis in human PWR-1E cells assessed as reduction in fraction of healthy cells at 1 to 10 uM incubated for 72 hrs by YO-PRO and propidium iodide staining based high content imaging fluorescence microscopic analysis. In kind it is toxicity, cell-based. To be noted: dose 1-10 µM. The procedure, abridged:
as §5

The test system of series [12] is PC-3. Nature of the series: Antiproliferative activity against human PC-3 cells assessed as reduction in cell viability incubated for 72 hrs in presence of SR144528 by MTT assay. In kind it is functional, cell-based. The method in brief:
(§7)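 DU145 or PC-3 cells pretreated 1 h with SR141716 (CB1 antagonist), SR144528 (CB2 antagonist), capsazepine (TRPV1 antagonist) or LPI (GPR55 agonist), then given CBD for 72 h. MTT read-out as % of vehicle. Compared with CBD alone by t-test; at least three independent experiments.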

For series [13], the system named is DU-145. Nature of the series: Antiproliferative activity against human DU-145 cells assessed as reduction in cell viability incubated for 72 hrs in serum deprivation condition by MTT assay. The following applies: DU-145, 72 h. In kind it is functional, cell-based. The method in brief: as §6
Series [14] relates to PC-3. Nature of the series: Antiproliferative activity against human PC-3 cells assessed as reduction in cell viability incubated for 72 hrs in presence of SR141716 by MTT assay. In kind it is functional, cell-based. The method in brief:
as §7

In series [15] the test system is DU-145. Nature of the series: Induction of cell death in human DU-145 cells assessed as reduction in cell nucleus area at 1 to 10 uM measured after 72 hrs by Hoechst 33342 staining based high content imaging fluorescence microscopic analysis. In kind it is functional. To be noted: dose 1-10 µM. The method in brief:
as §1

Series [16] is described as follows: Cytotoxicity against human PWR-1E cells assessed as cell viability incubated for 72 hrs in serum deprivation condition by MTT assay. In kind it is toxicity, cell-based. The procedure, abridged:
as §6

Series [17] concerns PC-3. Nature of the series: Induction of apoptosis in human PC-3 cells at IC50 concentration incubated for 48 hrs by YO-PRO and PI staining based flow cytometry analysis. In kind it is functional, cell-based. The procedure, abridged:
as §3

Series [18] concerns PC-3. Nature of the series: Induction of cell death in human PC-3 cells assessed as reduction in cell nucleus area at 1 to 10 uM measured after 72 hrs by Hoechst 33342 staining based high content imaging fluorescence microscopic analysis. In kind it is functional. The following applies: dose 1-10 µM. The method in brief:
as §1

Series [19] relates to DU-145. Nature of the series: Induction of apoptosis in human DU-145 cells assessed as reduction in fraction of healthy cells at 1 to 10 uM incubated for 72 hrs by YO-PRO and propidium iodide staining based high content imaging fluorescence microscopic analysis. In kind it is functional, cell-based. To be noted: dose 1-10 µM. The procedure, abridged:
as §1

Series [20] relates to PC-3. Nature of the series: Anti-invasive activity against human PC-3 cells assessed as increase in E-cadherin protein expression incubated for 48 hrs by Western blotting analysis. In kind it is functional.
Series [21] deals with PWR-1E. Nature of the series: Induction of apoptosis in human PWR-1E cells assessed as early apoptotic cells at 1 to 10 uM incubated for 72 hrs […] and propidium iodide staining based high content imaging fluorescence microscopic analysis. To be noted: dose 1-10 µM. In kind it is toxicity, cell-based. The procedure, abridged: as §5
Series [22] concerns PWR-1E. Nature of the series: Induction of apoptosis in human PWR-1E cells assessed as late apoptotic cells at 1 to 10 uM incubated for 72 hrs by YO-PRO and propidium iodide staining based high content imaging fluorescence microscopic analysis. In kind it is toxicity, cell-based. The following applies: dose 1-10 µM. The method in brief: as §5
Series [23] concerns LNCaP. Nature of the series: Antiproliferative activity against human LNCap cells assessed as reduction in cell viability incubated for 72 hrs in presence of 10% FBS by MTT assay. In kind it is functional, cell-based. The procedure, abridged:
as §2

For series [24], the system named is DU-145. Nature of the series: Inhibition of cell invasion in human DU-145 cells incubated for 48 hrs by crystal violet staining based microscopic analysis. In kind it is functional.

Molecules are shown by their SMILES. Calls of active or inactive are those of the source. The rule behind the calls is not given here.

As a reminder, the IC50 is the concentration needed to halve the response being measured. In the case of `C=C(C)[C@@H]1CCC(C)=C[C@H]1c1c(O)cc(CCCCC)cc1O` [CANNABIDIOL], the outcome in the series with PC-3 [1], in the series on DU-145 [3], in the series with DU-145 [5], in the series with PC-3 [9], in the series on DU-145 [15] and with PC-3 [17] was inactive. Also, the result with PC-3 [18] and in the series on DU-145 [19] was inactive. In addition, the IC50 in the series on PC-3 [2] was 10.5 µM; with DU-145 [7], 12.3 µM; in the series on LNCaP [8], 2.6 µM; in the series on DU-145 [13], 1.5 µM; in the series on LNCaP [23], 18 µM. Moreover, the Activity entry was “Toxic” with PWR-1E [4]; “Toxic” in the series on PWR-1E [6]; “Toxic” with PWR-1E [11]; greater than 2 in the series with PC-3 [20]; “Toxic” in the series on PWR-1E [21]; “Toxic” with PWR-1E [22]. The result in the series on PC-3 [10], with PC-3 [12] and in the series on PC-3 [14] was Active. In addition, the half-inhibitory concentration (IC50) at 72 h in series [16] is 0.9 µM. Also, the inhibition result in the series on DU-145 [24] was “Active”.

Values taken from ChEMBL document CHEMBL5370586 (J Nat Prod, 2023).
